Measurements reported in article PMC5420486 (Clinical cancer research : an official journal of the …, 2016).
“Also recorded” adds a separate entry of the source.

Legend:
[1] = Plasma pharmacokinetics, noncompartmental analysis; type: in vivo, human; conditions: for Tmax: human, plasma, oral
How it was run: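 Patients were dosed orally once daily. Blood was drawn within 60 minutes predose and at 1, 2, 3, 4, 6, 8 and 24 h post dose on days 1 and 15, in both escalation and expansion cohorts. Cmax, Tmax, AUC0-24, AUC0-∞, T1/2, C24 and CL/F were derived from plasma test compound concentrations by noncompartmental analysis.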

[2] = test system: Asian patients with advanced HCC; assay: Phase I dose-escalation, standard 3+3 design; type: in vivo
[3] = test system: patients with other solid tumors; conditions: other tumor types, predominantly non-Asian populations; cited from earlier work
advanced HCC patients = assay: Pharmacogenomic and exploratory biomarker subgroup analyses of TTP; type: in vivo, human; conditions: 30 mg QD
How it was run: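 Advanced HCC patients took oral test compound once daily. For genotyping, venous blood DNA was typed at 20 SNPs in 14 candidate genes by Sanger sequencing or TaqMan assays. Circulating markers, including IL6, were measured by Searchlight at baseline (day 1). TTP ran from drug start to documented progression or death. Genotype was tested by time-to-event models with score (log-rank) test, unadjusted. Biomarkers were tested by proportional hazards regression, univariate and covariate-adjusted.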

[4] = test system: advanced hepatocellular carcinoma (HCC) patients; assay: Anti-tumor activity and survival; type: in vivo, human
[5] = test system: patients with advanced HCC; assay: Safety assessment: adverse events graded by CTCAE v3.0; type: in vivo, human; conditions: for Diarrhoea: treatment-related AE
[6] = test system: Asia-Pacific patients with HCC; conditions: cited from earlier work
[7] = 30 mg QD, RECIST population (n=38)
[8] = 30 mg QD, mRECIST population (n=35)

In the case of COc1cc2c(Oc3ccc(NC(=O)C4(C(=O)Nc5ccc(F)cc5)CC4)cc3F)ccnc2cc1OCCCN1CCOCC1 [foretinib], the dose-proportionality assessment ([1]; 30 to 45 mg, day 15) is reported as “dose proportionality was not achieved”, the “oral clearance (CL/F), 45-mg dose compared with 30-mg dose” value ([1]; day 15, N=6, interpret with caution) is reported as 50 % higher and the Tmax [1] is reported as 3 to 3.5 h. For the same molecule, the Tmax ([1]; 30 mg) was 3 h, the “maximum tolerated dose (MTD)” value ([2]; Asian patients with advanced HCC, oral, first-line) was 30 mg QD and the “dose-limiting toxicities (DLTs)” value ([2]; in vivo) was “no DLTs”. The “previously reported MTD” value [3] was 60 mg QD, the “median TTP” value (advanced HCC patients; one or no copy of NR1I3/CAR CAT haplotype) was “≈ 6 months” and the “median TTP” value (advanced HCC patients; two copies of NR1I3/CAR CAT haplotype) was “≈ 2 months”. The “median time to progression (TTP)” value ([4]; 30 mg QD) was 4.2 months, the Disease stabilization rate [4, 7] was 24 (63·2) n (%) and the Objective response rate [4, 7] was 3 (7·9) n (%). The “Patients achieving best overall response: Complete response” value [4, 7] was 0 n (%), the “Patients achieving best overall response: Disease progression” value [4, 7] was 14 (36.8) n (%) and the “Patients achieving best overall response: Partial response” value [4, 7] was 3 (7.9) n (%). For the same molecule, the “Patients achieving best overall response: Stable disease” value [4, 7] was 21 (55.3) n (%), the “median overall survival (OS)” value ([4]; 30 mg QD, all enrolled patients treated at the MTD (N=39), Kaplan-Meier) was 15.7 months and the Disease stabilization rate ([4]; 30 mg QD, mRECIST) was 82.9%. For the same molecule, the “median duration of response” value ([4]; 30 mg QD, mRECIST) was 7.6 months, the Disease stabilization rate [4, 8] was 29 (82·9) n (%) and the Objective response rate [4, 8] was 8 (22·9) n (%). For the same molecule, the “Patients achieving best overall response: Complete response” value [4, 8] was 0 n (%), the “Patients achieving best overall response: Disease progression” value [4, 8] was 6 (17·1) n (%) and the “Patients achieving best overall response: Partial response” value [4, 8] was 8 (22·9) n (%). For the same molecule, the “Patients achieving best overall response: Stable disease” value [4, 8] was 21 (60·0) n (%), the “objective response rate (ORR)” value ([4]; 30 mg QD, mRECIST, 35 evaluable patients) was 22.9% and the “Patients achieving ≥50% reduction from baseline AFP” value ([4]; 30 mg QD, patients with baseline AFP ≥200 ng/mL (n=15), mRECIST population) was 7 (46·7) n (%). The “patients with a 50% decrease from baseline AFP at at least one time point” value ([4]; 30 mg, baseline AFP ≥ 200 ng/mL) was 46.7%, the “patients achieving a PR” value ([4]; 30 mg, mRECIST) was “eight” and the fatal events ([5]; 30 mg) was “three”. For the same molecule, the “relation of fatal events to study treatment” value ([5]; 30 mg) was “none of these events were considered related to study treatment”, the “dose reductions due to an AE” value ([5]; 30 mg QD) was “no patients; also recorded: no dose reductions” and the Abdominal pain ([5]; 30 mg QD, N=39, all patients) was 5 (12·8) n (%). For the same molecule, the Cough ([5]; 30 mg QD, N=39, all patients) was 6 (15·4) n (%), the Hypoalbuminaemia ([5]; 30 mg QD, N=39, all patients) was 7 (17·9) n (%) and the Insomnia ([5]; 30 mg QD, N=39, all patients) was 6 (15·4) n (%). The Diarrhoea ([5]; 30 mg QD, N=39, all patients) was 6 (15·4) n (%), the Abdominal pain ([5]; 30 mg QD, N=39, grade 3) was 3 (7·7) n (%) and the Cough ([5]; 30 mg QD, N=39, grade 3) was 0 n (%). The Hypoalbuminaemia ([5]; 30 mg QD, N=39, grade 3) was 5 (12.8) n (%), the Insomnia ([5]; 30 mg QD, N=39, grade 3) was 1 (2.6) n (%) and the Diarrhoea ([5]; 30 mg QD, N=39, grade 3) was 0 n (%). For the same molecule, the Abdominal pain ([5]; 30 mg QD, N=39, grade 4) was 0 n (%), the Cough ([5]; 30 mg QD, N=39, grade 4) was 0 n (%) and the Hypoalbuminaemia ([5]; 30 mg QD, N=39, grade 4) was 0 n (%). The Insomnia ([5]; 30 mg QD, N=39, grade 4) was 0 n (%), the Oedema peripheral ([5]; 30 mg QD, N=39, grade 4) was 1 (2.6) n (%) and the Diarrhoea ([5]; 30 mg QD, N=39, grade 4) was 0 n (%).
For CNC(=O)c1cc(Oc2ccc(NC(=O)Nc3ccc(Cl)c(C(F)(F)F)c3)cc2)ccn1 [sorafenib], the “patients requiring dose reduction” value ([6]; Asia-Pacific patients with HCC) is listed as 30.9% and the “median OS” value ([6]; pivotal Asia-Pacific sorafenib study) is listed as 6.5 months.
